Measured values pooled from the literature.
Each line is one published result; the experiments were not run side by side.
Target: Mitogen-activated protein kinase 1 (MAPK1, Homo sapiens, UniProt P28482)

SMILES | observed | action | method | tested at | quantity | value
C[C@H](c1ccc(F)cc1)N(Cc1cccc(C(=O)O)c1)C(=O)c1cnc2ccccc2c1 | cell-free assay |  | competition with immobilised ligand | 1 µM | remaining binding | 99%
CC/C(=N\NC(=O)NCc1cccc(O)c1)c1ccc(O)c(C)c1O | enzyme activity | inhibitor |  | 0.1 µM | inhibition | -10.1%
C[C@H](c1ccnc(Nc2nc3ccc(-c4cc(N(C)C)ncn4)cc3[nH]2)c1)N1CCN(C(=O)CC(F)(F)F)CC1 | cell-free assay |  | competition with immobilised ligand | 0.1 µM | remaining binding | 78%
Cc1sc(C(=O)NC2COC2)cc1-n1cc(NC(=O)Nc2c(F)cccc2Cl)cn1 | enzyme activity | inhibitor |  | 10 µM | remaining activity | 90.8%
Nc1ncnc2occ(-c3ccc(NC(=O)Nc4cc(C(F)(F)F)ccc4F)cc3)c12 | cell-free assay | inhibitor |  | 20 µM | remaining signal | 100%
CN(c1ncccc1CNc1nc(Nc2ccc3c(c2)CC(=O)N3)ncc1C(F)(F)F)S(C)(=O)=O | enzyme activity | inhibitor |  | 1 µM | inhibition | 88.1%
CN(C)C1CCN(CC#Cc2nn(C3CCCC3)c3nc(NCc4ccccc4)ncc23)C1 (stereo not drawn) | enzyme activity | inhibitor | FRET | 10 µM | inhibition | 2%
COc1cc2c(cc1OC)-c1[nH]nc(Nc3cccc(F)c3)c1C2 | cell-free assay |  |  | 0.5 µM | remaining signal | 85.1%
Cc1ccc(Nc2nccc(N(C)c3ccc4c(C)n(C)nc4c3)n2)cc1S(N)(=O)=O | enzyme activity | inhibitor |  | 10 µM | inhibition | -2%
Nc1[nH]nc2nnc(-c3c(-c4ccccc4)nn4ccccc34)cc12 | cell-free assay |  |  | 0.5 µM | remaining signal | 87.2%
CCc1ccccc1C(=O)Nc1n[nH]c2c(C)c(F)c(C3C(C#N)=C(C)N(C)C(C)=C3C#N)cc12 | cell-free assay |  | competition with immobilised ligand | 1 µM | remaining binding | 86%
CCN(CC)CCNC(=O)c1c(C)[nH]c(/C=C2\C(=O)Nc3ccc(F)cc32)c1C | enzyme activity | inhibitor |  | 10 µM | inhibition | 1%
CCOCCn1cc(C(=O)Nc2ccc(-n3nc(-c4cccnc4)cc3C(F)(F)F)cn2)ccc1=O | cell-free assay |  | competition with immobilised ligand | 1 µM | remaining binding | 100%
Cc1ccc(-n2nc(C(C)(C)C)cc2NC(=O)Nc2ccc(OCCN3CCOCC3)c3ccccc23)cc1 | enzyme activity | inhibitor |  | 10 µM | inhibition | -10%
Cc1cnc(NC2CCOCC2)nc1-n1cnc(C(=O)NC(CN)c2cc(F)cc(Cl)c2)c1 (stereo not drawn) | enzyme activity | inhibitor | radiometric | 1 µM | remaining activity | 2%
CCCOc1ccc(OC)c(F)c1C(=O)c1ccc(C(=O)N[C@@H]2CNC[C@H]2NC(=O)c2ccc3[nH]ncc3c2)cc1 | enzyme activity | inhibitor |  | 10 µM | remaining activity | 86%
CC(C)(C)C(=O)c1sc(NC2CCCCC2)nc1N | enzyme activity | inhibitor |  | 10 µM | remaining activity | 95%

SMILES | observed | action | method | tested at | quantity | value
CSc1nc(C)c(-c2ccnc(Nc3ccc(N4CCOCC4)cc3)c2)[nH]1 | enzyme activity | inhibitor |  | 10 µM | inhibition | 5.3%
O=C(Nc1cnn(-c2csc(C(=O)NC3COC3)c2)c1)Nc1ccccc1Cl | enzyme activity | inhibitor |  | 5 µM | remaining activity | 110%
O=C1Cc2c([nH]c3ccc(Br)cc23)-c2ccccc2N1 | cell-free assay |  |  | 0.5 µM | remaining signal | 90.5%
COc1cc(Nc2cnc(C#N)c(O[C@H](C)CN(C)C)n2)ncc1-c1cnn(C)c1 | enzyme activity | inhibitor | radiometric | 1 µM | remaining activity | 101%
Nc1nc(Nc2ccccc2)sc1C(=O)c1c(F)cccc1F | enzyme activity | inhibitor |  | 10 µM | remaining activity | 68%
O=C1NC(=O)c2cc(Nc3ccc(F)cc3)c(Nc3ccc(F)cc3)cc21 | cell-free assay |  |  | 0.5 µM | remaining signal | 121%
CNCc1ccccc1-c1csc([C@@H](C)Nc2nc(C)nc3cc(OC)c(OC)cc23)c1 | cell-free assay |  | competition with immobilised ligand | 1 µM | remaining binding | 78%
Oc1cccc(-c2nc(N3CCOCC3)c3oc4ncccc4c3n2)c1 | enzyme activity | inhibitor |  | 10 µM | remaining activity | 106%
CC(C)(O)[C@H]1CC[C@H](Nc2ccc3ncc(-c4cccc(C(F)(F)F)c4)n3n2)CC1 | enzyme activity | inhibitor |  | 1 µM | remaining activity | 96%
COc1cc2ncnc(Nc3ccc(Oc4ccccc4)cc3C)c2cc1OC | enzyme activity | inhibitor |  | 1 µM | inhibition | -2%
CC1=C(C#N)C(c2ccc3c(c2)c(NC(=O)c2ccccc2C)nn3C)C(C#N)=C(C)N1 | cell-free assay |  | competition with immobilised ligand | 1 µM | remaining binding | 80%
CNC(=O)c1cc(Oc2ccc(NC(=O)Nc3ccc(Cl)c(C(F)(F)F)c3)cc2)ccn1 | cell-free assay |  |  | 0.5 µM | remaining signal | 101%
COc1ccc2c(c1)O[C@H](c1ccc(OC)c(OC)c1)C[C@@H]2NC(=O)C1(c2ccc3c(c2)OC(F)(F)O3)CC1 | cell-free assay |  | competition with immobilised ligand | 1 µM | remaining binding | 99%
CC(C)(C)c1nc(-c2cccc(NS(=O)(=O)c3c(F)cccc3F)c2F)c(-c2ccnc(N)n2)s1 | enzyme activity | inhibitor | radiometric | 1 µM | remaining activity | 88%
CC(=O)N1CCC(c2ccc(C(=O)NC3=NCCN3)cc2C(F)(F)F)CC1 | cell-free assay |  | competition with immobilised ligand | 1 µM | remaining binding | 100%
COc1cc(Cl)c(C(=O)N[C@@H](CN[C@H]2CC[C@@H](N)CC2)Cc2ccc(C#N)cc2)cc1-c1ccc(CN[C@H](C)c2ccc(C)cc2)o1 | enzyme activity | inhibitor |  | 1 µM | remaining activity | 92%
